# APJ ag = activates the human apelin receptor APJ; P35414; CHO-K1 APJ PathHunter beta-arrestin, luminescence; 0% DMSO wells, 100% apelin; activation, % at 20 µM; hit rate 0.11% among 330,000; AID 2520;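 active = activation more than six SD over the plate average, tested at 20 µM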;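 also: 0% = DMSO alone and 100% = apelin-13 at 10 nM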
# Target sequence (P35414 whole entry, looked up): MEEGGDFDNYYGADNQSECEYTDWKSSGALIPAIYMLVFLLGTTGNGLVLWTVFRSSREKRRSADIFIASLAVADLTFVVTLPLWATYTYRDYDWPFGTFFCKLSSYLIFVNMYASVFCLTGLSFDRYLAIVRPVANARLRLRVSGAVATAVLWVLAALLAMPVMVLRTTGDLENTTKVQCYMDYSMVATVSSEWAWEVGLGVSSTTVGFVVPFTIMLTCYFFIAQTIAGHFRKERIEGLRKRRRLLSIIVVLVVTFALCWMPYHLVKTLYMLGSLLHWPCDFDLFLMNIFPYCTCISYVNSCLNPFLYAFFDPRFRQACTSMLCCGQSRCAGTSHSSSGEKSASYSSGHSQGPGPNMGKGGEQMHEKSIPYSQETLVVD
#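 Assay system – PathHunter CHO-K1 APJ (AGTRL-1) beta-arrestin reporter cells · Compound – one dose, 20 µM compound, 1% DMSO · Timing – compound 90 min 25 °C, reagent 1 h · Measured by – luminescence from split beta-galactosidase complementation, Galacton Star/Emerald II substrate · Measure – beta-arrestin recruitment to APJ as agonist activity, luminescent signal · Benchmarks – DMSO vs Apelin-13 10 nM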
# APJ antagonist = APJ receptor antagonism; CHO-K1 APJ beta-arrestin complementation, luminescence; inhibition, % at 20 µM; hit rate 0.32% among 330,000; AID 2521;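 active = inhibition above about 40% at 20 µM, limit read from the data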;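 also: cells challenged with 10 nM apelin-13 agonist together with compound; plate controls were apelin-13 plus DMSO wells for no effect and DMSO wells lacking apelin-13 for full effect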
# CCR6 antagonist = CCR6 (human) receptor antagonism; P51684; CHO-K1 CCR6 PathHunter beta-arrestin, luminescence, CCL20-stimulated; inhibition, % at 20 µM; hit rate 0.49% among 340,000; AID 493098;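 active = compounds whose inhibition of the agonist-driven luminescence signal at 20 µM reaches about 50%, limit read from the data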;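 also: cells stimulated with CCL20 at 14 nM final; plate controls were DMSO with CCL20 for no effect and DMSO without agonist for full effect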
# CXCR6 block = inhibitors of human CXCR6 receptor; AID 602244; inhibition, % at 20 µM; hit rate 0.36% among 360,000; CHO-K1 PathHunter CXCR6 beta-arrestin, luminescence; in the data active = inhibition above about 34%, passing the limit was not always enough;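 also: antagonist mode with CXCL16 agonist at 10 nM final; 0% = 10 nM CXCL16 with DMSO and 100% = unstimulated wells without agonist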
# Target sequence (O00574 whole entry, looked up): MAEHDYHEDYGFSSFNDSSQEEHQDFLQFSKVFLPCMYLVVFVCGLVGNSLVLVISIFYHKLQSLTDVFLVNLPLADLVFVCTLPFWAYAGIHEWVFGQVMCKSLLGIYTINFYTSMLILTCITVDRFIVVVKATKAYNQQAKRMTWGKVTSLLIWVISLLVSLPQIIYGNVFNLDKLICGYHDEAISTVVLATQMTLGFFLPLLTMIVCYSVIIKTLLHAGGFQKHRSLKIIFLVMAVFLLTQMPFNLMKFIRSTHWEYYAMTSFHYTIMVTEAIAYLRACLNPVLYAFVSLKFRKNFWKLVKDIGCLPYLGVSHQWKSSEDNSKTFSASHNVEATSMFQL
# EBI2 antag = EBI2 (human) antagonism. P32249. EBI2 beta-arrestin recruitment, luminescence, 7a,25-OHC stimulated. inhibition, % at 5 µM. hit rate 0.81% among 360,000; in the data active = inhibition above about 38%;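 also: enzyme fragment complementation signal reports receptor beta-arrestin coupling in cells; 0% = agonist plus DMSO wells and 100% = wells without agonist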
# EBI2 antag conf = EBI2 (human) antagonism, single concentration confirmation; shares compounds with EBI2 antag; EBI2 beta-arrestin luminescence, 7a,25-OHC antagonism; inhibition, % at 5 µM; hit rate 29% among 2,400; AID 651997;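 active = inhibition of at least 50%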
# EBI2 ag = EBI2 agonism counter-screen | EBI2-expressing cells, agonist mode, luminescence, 60 min; 0% vehicle, 100% 7α,25-dihydroxycholesterol control | activation, % at 5 µM | shares compounds with EBI2 antag | 2,400 tested, under 10 active | AID 652000;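 active = activation of at least 50%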
# bGal cs = beta-galactosidase inhibition counter-screen. shares compounds with EBI2 antag. purified beta-galactosidase, luminescent Galacton Star, 15 min. inhibition, % at 5 µM. hit rate 1% among 2,400;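 active = replicate-average signal at least 3 plate SD below neutral wells, shown as high inhibition, flagging enzyme-inhibiting false positives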;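 also: 0% = DMSO wells with enzyme and 100% = wells lacking enzyme; higher means stronger loss of beta-gal luminescence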
# The depositor's hits bear a star; . = no result given. Rows were chosen to be rich in hits. Some 1.5% of all compounds tested hit in one or more screens of this group.
SMILES,APJ ag,APJ antagonist,CCR6 antagonist,CXCR6 block,EBI2 antag,EBI2 antag conf,EBI2 ag,bGal cs
COc1ccc(-c2csc(N(CC(C)C)C(=O)c3ccco3)n2)cc1,-3.3,-13.9,19.1,1.7,44.4*,30.7,-1.2,-13.0
CN(C1CCCC1)C1CCN(C(=S)Nc2cc(F)cc(F)c2)CC1,-1.1,0.4,-3.5,1.0,-6.2,.,.,.
Cc1ccc(C(=O)NNC(=O)CSc2nnc(-c3ccncc3)n2-c2ccc(C)cc2)cc1,-1.5,0.0,.,-1.4,51.6*,10.7,0.4,4.6
COc1ccc(NC(=O)C2CCCNC2=O)cc1 (configuration not stated),-1.1,-2.9,-0.7,3.1,-9.1,.,.,.
Brc1ccc(-c2nnc3sc(CN4CCN(c5ccccc5)CC4)cn23)cc1,1.7,-12.1,-7.3,-1.6,75.2*,39.0,1.0,7.7
CCC(C)(C)C1CCc2[nH]nc(C(=O)NC3CCCCC3)c2C1 (configuration not stated),7.9,13.6,7.0,2.4,42.8*,14.2,-0.4,-4.1
Cc1ccc2oc(=O)n(CCCOc3ccccc3C)c2c1,-1.9,8.8,8.1,8.7,43.6*,39.3,0.5,8.1
COc1ccc(S(=O)(=O)N2CCC3(CC2)OCCN3S(=O)(=O)c2ccc(C)cc2)cc1OC,9.8,-10.4,18.3,0.0,0.0,.,.,.
CCOc1ccc(NC(=S)Nc2ccc(OCC)cc2)cc1,-3.3,-17.0,20.7,4.2,80.2*,61.8*,0.3,8.1
CCc1ccc(NC(=O)C(C)OC(=O)c2cc(=O)[nH]c3ccc(S(=O)(=O)Nc4ccc(F)cc4)cc23)cc1 (configuration not stated),0.3,15.8,20.2,4.3,11.5,.,.,.
O=C(c1ccco1)N1CCc2[nH]nc(-c3ccc(Cl)cc3)c2C1,-2.4,3.3,5.7,7.0,41.4*,25.4,0.1,7.1
COc1ccc(-n2c(Cc3cccn3C)nnc2SCC(=O)NCc2ccccc2Cl)cc1,-4.8,10.5,18.9,4.7,56.0*,18.7,1.0,5.2
Fc1ccc(CNC(=S)Nc2ccc(Cl)cc2Cl)cc1,-2.1,13.4,-7.2,-2.7,-9.6,.,.,.
O=C1NC[C@H](c2ccccc2)OC(=O)[C@@H](Cc2ccc(F)cc2)CC/C=C/C[C@H]1CC(=O)N(CCO)Cc1ccccc1,.,.,33.5,36.9,3.7,.,.,.
Cc1ccc(CNC(=O)c2ccc(N3CCCC3=O)cc2)cc1,0.6,11.7,-0.9,-3.7,62.7*,35.2,0.0,6.7
Cc1ccc(C2CC(c3ccccc3)=NN2C(=O)CSc2nnc(-c3ccc(Cl)cc3)o2)o1 (configuration not stated),0.2,4.9,4.4,11.0,42.1*,2.0,-1.2,-5.9
CCN(Cc1ccccc1)C(c1cccs1)c1nnnn1C1CCCCC1 (configuration not stated),-1.5,18.9,29.1,15.7,49.4*,18.6,-0.6,-13.5
CCCn1c(N2CCN(C(=O)/C=C/C(=O)O)CC2)nc2ccccc21,-1.5,7.7,-2.6,0.6,-6.8,.,.,.
Cc1cccc(OCCNc2cc(N3CCOCC3)ccc2[N+](=O)[O-])c1,-0.2,1.1,21.8,8.0,64.4*,47.7,0.8,9.1
Cc1[nH]c2ccc(C(=O)N3CCN(c4ccc(F)cc4)CC3)cc2c1C,-3.6,-27.2,-4.6,0.7,78.1*,72.2*,0.6,10.8
C#CCN(C[C@@H]1[C@@H](OC(=O)NCC2CCCCC2)[C@@H](OC(=O)NCC2CCCCC2)Cn2c(=O)n(CCCCCC)c(=O)n21)S(=O)(=O)c1ccc(C)cc1,.,.,.,3.9,21.6,.,.,.
COc1ccc(CCNC(=O)c2ccc(OCc3c(C)noc3C)c(OC)c2)cc1,0.8,1.5,6.4,2.7,-4.6,.,.,.
C[C@@H]1CN([C@H](C)CO)C(=O)CCCn2nncc2CO[C@@H]1CN(C)S(=O)(=O)c1ccccc1,.,.,.,-2.4,7.6,.,.,.
CC(=O)c1ccc(-c2ccc(C(=O)NC3CC(C)(C)NC(C)(C)C3)o2)cc1,-5.8,14.5,11.4,-2.6,-5.4,.,.,.
CC(C)Oc1cc(F)ccc1-c1cc(C(=O)Nc2ccc(C(C)C)cc2)[nH]n1,.,.,.,3.0,53.9*,47.2,1.0,1.4
SMILES,APJ ag,APJ antagonist,CCR6 antagonist,CXCR6 block,EBI2 antag,EBI2 antag conf,EBI2 ag,bGal cs
Cc1cc(C)c(C#N)c(SCc2[nH]nc3c2C(c2ccc(F)cc2)C(C#N)=C(N)O3)n1 (configuration not stated),0.2,14.1,2.1,-3.4,83.5*,56.5*,1.2,8.0
COc1ccc(C(=O)OCC(=O)N(C)C2CCS(=O)(=O)C2)cc1Br (configuration not stated),-1.2,15.7,2.7,3.3,-4.0,.,.,.
CC(=O)CSc1ccc(-c2nc3cc(C)c(C)cc3[nH]2)cn1,-2.6,-4.4,-9.8,-15.6,30.8,.,.,.
O=C(/C=C/c1cccc(F)c1)N1CCN(c2ccccn2)CC1,-1.3,-21.7,3.7,5.6,76.9*,61.3*,0.3,-5.6
CC1CCN(c2ccc3c(c2)S(=O)(=O)c2ccccc2C3=O)CC1,-0.5,5.6,17.9,0.4,5.8,.,.,.
O=C(NC(c1ccccc1)c1ccc2ccccc2n1)C1CCN(CCOc2ccc(Cl)cc2)CC1 (configuration not stated),.,.,.,5.3,60.5*,58.8*,2.1,8.4
CCN1CCN(C(=O)NC2CC(=O)N(c3ccc(OC)cc3)C2)CC1 (configuration not stated),-0.2,-0.5,6.0,-2.8,-2.6,.,.,.
O=C(COc1cccc(Cl)c1)N/N=C\c1cc2ccccc2nc1Cl,0.8,-6.0,-1.7,-5.6,52.6*,42.1,-1.1,-9.8
O=C(c1ccc(-c2ccccc2)cc1)N1CCN(C(=O)c2ccco2)CC1,-3.4,8.5,5.3,-0.9,71.5*,34.6,1.6,7.0
Cc1ccc(/C=C/C(=O)NC(=S)N2CCN(C)CC2)cc1,-0.8,4.0,-1.1,3.3,55.1*,49.1,0.0,-13.8
O=C(COc1ccc(Br)cc1)N1CCC(c2ccccc2)C1 (configuration not stated),-5.4,7.8,9.4,5.7,87.2*,84.2*,-1.3,5.3
CC(C)N1C(=O)S/C(=C\c2ccc(-c3ccc(Cl)c(C(=O)O)c3)o2)C1=O,-3.1,15.5,-3.5,-4.0,-10.1,.,.,.
O=c1[nH]c(CN2CCN(S(=O)(=O)/C=C/c3ccccc3)CC2)nc2ccccc12,-2.0,10.0,12.0,-5.5,45.9*,21.8,-1.6,-10.4
COc1ccc(N(CC(=O)NCCSc2ccccc2)S(=O)(=O)c2ccccc2)cc1OC,0.5,-4.6,16.3,-15.0,48.5*,27.1,1.4,0.3
O=S(=O)(Nc1ccccc1-c1ccccc1)c1ccccc1,.,.,27.5,5.8,8.8,.,.,.
N#Cc1cc(-c2ccccc2)cn(Cc2c(Cl)cccc2Cl)c1=O,-2.6,1.3,0.9,2.3,35.6,.,.,.
COc1ccc(C2(C)NC(=O)N(CC(=O)NC(C)c3ccc(CC(C)C)cc3)C2=O)cc1 (configuration not stated),2.2,-5.4,-8.4,3.5,8.7,.,.,.
